Measured values: ChEMBL document CHEMBL3098013, “Novel pyrazole integrated 1,3,4-oxadiazoles: synthesis, characterization and antimicrobial evaluation” (2014)
Values after ≈ are worked out from the molar mass of the structure shown.

Tests used:
Type in all cases: functional
Fusarium verticillioides [1] = assay: Antimicrobial activity against Fusarium moniliforme MTCC 156 after 48 hrs by microdilution method; conditions: MTCC 156, 48 h
Summary of the method: (§1)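 The minimal inhibitory concentration was determined by dilution, alongside minimal bactericidal concentration for bacterial strains and minimal fungicidal concentration for fungal strains. Tests were run in six replicates, and the value is the mean of at least three determinations.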

Fusarium oxysporum [2] = assay: Antimicrobial activity against Fusarium oxysporum MTCC 284 after 48 hrs by microdilution method; conditions: MTCC 284, 48 h; summary of the method: as §1
Aspergillus niger [3] = assay: Antimicrobial activity against Aspergillus niger MTCC 281 after 48 hrs by microdilution method; conditions: MTCC 281, 48 h; summary of the method: as §1
Aspergillus flavus [4] = assay: Antimicrobial activity against Aspergillus flavus MTCC 873 after 48 hrs by microdilution method; conditions: MTCC 873, 48 h; summary of the method: as §1
Klebsiella pneumoniae [5] = assay: Antimicrobial activity against Klebsiella pneumoniae MTCC 3384 after 24 hrs by microdilution method; conditions: MTCC 3384, 24 h; summary of the method: as §1
Escherichia coli [6] = assay: Antimicrobial activity against Escherichia coli MTCC 724 after 24 hrs by microdilution method; conditions: MTCC 724, 24 h; summary of the method: as §1
Staphylococcus aureus [7] = assay: Antimicrobial activity against Staphylococcus aureus MTCC 96 after 24 hrs by microdilution method; conditions: MTCC 96, 24 h; summary of the method: as §1
Bacillus cereus [8] = assay: Antimicrobial activity against Bacillus cereus MTCC 8372 after 24 hrs by microdilution method; conditions: MTCC 8372, 24 h; summary of the method: as §1
Fusarium verticillioides [9] = assay: Antimicrobial activity against Fusarium moniliforme MTCC 156 at 100 ug/ml after 48 hrs by disc diffusion method; conditions: MTCC 156, 48 h, read-out: DIZ
Summary of the method: (§2)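 Agar diffusion read-out is the diameter of the inhibition zone in mm. Each test was run in six replicates and reported as mean ± standard deviation, taken from at least three determinations.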

Fusarium verticillioides [10] = assay: Antimicrobial activity against Fusarium moniliforme MTCC 156 at 50 ug/ml after 48 hrs by disc diffusion method; conditions: MTCC 156, 48 h, read-out: DIZ; summary of the method: as §2
Fusarium oxysporum [11] = assay: Antimicrobial activity against Fusarium oxysporum MTCC 284 at 100 ug/ml after 48 hrs by disc diffusion method; conditions: MTCC 284, 48 h, read-out: DIZ; summary of the method: as §2
Fusarium oxysporum [12] = assay: Antimicrobial activity against Fusarium oxysporum MTCC 284 at 50 ug/ml after 48 hrs by disc diffusion method; conditions: MTCC 284, 48 h, read-out: DIZ; summary of the method: as §2
Aspergillus niger [13] = assay: Antimicrobial activity against Aspergillus niger MTCC 281 at 100 ug/ml after 48 hrs by disc diffusion method; conditions: MTCC 281, 48 h, read-out: DIZ; summary of the method: as §2
Aspergillus niger [14] = assay: Antimicrobial activity against Aspergillus niger MTCC 281 at 50 ug/ml after 48 hrs by disc diffusion method; conditions: MTCC 281, 48 h, read-out: DIZ; summary of the method: as §2
Aspergillus flavus [15] = assay: Antimicrobial activity against Aspergillus flavus MTCC 873 at 100 ug/ml after 48 hrs by disc diffusion method; conditions: MTCC 873, 48 h, read-out: DIZ; summary of the method: as §2
Aspergillus flavus [16] = assay: Antimicrobial activity against Aspergillus flavus MTCC 873 at 50 ug/ml after 48 hrs by disc diffusion method; conditions: MTCC 873, 48 h, read-out: DIZ; summary of the method: as §2
Klebsiella pneumoniae [17] = assay: Antimicrobial activity against Klebsiella pneumoniae MTCC 3384 at 100 ug/ml after 24 hrs by disc diffusion method; conditions: MTCC 3384, 24 h, read-out: DIZ; summary of the method: as §2
Escherichia coli [18] = assay: Antimicrobial activity against Escherichia coli MTCC 724 at 100 ug/ml after 24 hrs by disc diffusion method; conditions: MTCC 724, 24 h, read-out: DIZ; summary of the method: as §2
Klebsiella pneumoniae [19] = assay: Antimicrobial activity against Klebsiella pneumoniae MTCC 3384 at 50 ug/ml after 24 hrs by disc diffusion method; conditions: MTCC 3384, 24 h, read-out: DIZ; summary of the method: as §2
Escherichia coli [20] = assay: Antimicrobial activity against Escherichia coli MTCC 724 at 50 ug/ml after 24 hrs by disc diffusion method; conditions: MTCC 724, 24 h, read-out: DIZ; summary of the method: as §2
Staphylococcus aureus [21] = assay: Antimicrobial activity against Staphylococcus aureus MTCC 96 at 100 ug/ml after 24 hrs by disc diffusion method; conditions: MTCC 96, 24 h, read-out: DIZ; summary of the method: as §2
Staphylococcus aureus [22] = assay: Antimicrobial activity against Staphylococcus aureus MTCC 96 at 50 ug/ml after 24 hrs by disc diffusion method; conditions: MTCC 96, 24 h, read-out: DIZ; summary of the method: as §2
Bacillus cereus [23] = assay: Antimicrobial activity against Bacillus cereus MTCC 8372 at 100 ug/ml after 24 hrs by disc diffusion method; conditions: MTCC 8372, 24 h, read-out: DIZ; summary of the method: as §2
Bacillus cereus [24] = assay: Antimicrobial activity against Bacillus cereus MTCC 8372 at 50 ug/ml after 24 hrs by disc diffusion method; conditions: MTCC 8372, 24 h, read-out: DIZ; summary of the method: as §2

SMILES	MFC (Fusarium verticillioides [1]) [µg/mL]	MIC (Fusarium verticillioides [1]) [µg/mL]	MFC (Fusarium oxysporum [2]) [µg/mL]	MIC (Fusarium oxysporum [2]) [µg/mL]	MBC (Klebsiella pneumoniae [5]) [µg/mL]	MIC (Klebsiella pneumoniae [5]) [µg/mL]	MBC (Escherichia coli [6]) [µg/mL]	MIC (Escherichia coli [6]) [µg/mL]	MBC (Staphylococcus aureus [7]) [µg/mL]	MIC (Staphylococcus aureus [7]) [µg/mL]	MBC (Bacillus cereus [8]) [µg/mL]	MIC (Bacillus cereus [8]) [µg/mL]	zone of inhibition at 100 µg/mL (Klebsiella pneumoniae [17]) [mm]	zone of inhibition at 100 µg/mL (Escherichia coli [18]) [mm]	zone of inhibition at 50 µg/mL (Klebsiella pneumoniae [19]) [mm]	zone of inhibition at 50 µg/mL (Escherichia coli [20]) [mm]	zone of inhibition at 100 µg/mL (Staphylococcus aureus [21]) [mm]	zone of inhibition at 50 µg/mL (Staphylococcus aureus [22]) [mm]	zone of inhibition at 100 µg/mL (Bacillus cereus [23]) [mm]	zone of inhibition at 50 µg/mL (Bacillus cereus [24]) [mm]	other results
COc1ccc(-c2nn(-c3ccccc3)c(C)c2-c2nnc(-c3ccccc3)o2)cc1OC	290 (≈ 661 µM)	55 (≈ 125 µM)	220 (≈ 502 µM)	25 (≈ 57 µM)	250 (≈ 570 µM)	35 (≈ 79.8 µM)	220 (≈ 502 µM)	35 (≈ 79.8 µM)	235 (≈ 536 µM)	40 (≈ 91.2 µM)	230 (≈ 525 µM)	35 (≈ 79.8 µM)	9	20	6	14	13	6	16	8	MFC (Aspergillus niger [3]): 275 µg/mL (≈ 627 µM); MIC (Aspergillus niger [3]): 40 µg/mL (≈ 91.2 µM); MFC (Aspergillus flavus [4]): 275 µg/mL (≈ 627 µM); MIC (Aspergillus flavus [4]): 45 µg/mL (≈ 103 µM); zone of inhibition at 100 µg/mL (Fusarium verticillioides [9]): 8 mm; zone of inhibition at 50 µg/mL (Fusarium verticillioides [10]): 6 mm; zone of inhibition at 100 µg/mL (Fusarium oxysporum [11]): 24 mm; zone of inhibition at 50 µg/mL (Fusarium oxysporum [12]): 15 mm; zone of inhibition at 100 µg/mL (Aspergillus niger [13]): 11 mm; zone of inhibition at 50 µg/mL (Aspergillus niger [14]): 3 mm; zone of inhibition at 100 µg/mL (Aspergillus flavus [15]): 8 mm; zone of inhibition at 50 µg/mL (Aspergillus flavus [16]): 5 mm
COc1ccc(-c2nn(-c3ccccc3)c(C)c2-c2nnc(-c3ccccc3)o2)cc1	290 (≈ 710 µM)	40 (≈ 97.9 µM)	280 (≈ 685 µM)	40 (≈ 97.9 µM)	260 (≈ 637 µM)	35 (≈ 85.7 µM)	240 (≈ 588 µM)	35 (≈ 85.7 µM)	240 (≈ 588 µM)	40 (≈ 97.9 µM)	240 (≈ 588 µM)	50 (≈ 122 µM)	9	14	4	8	8	4	9	4	MFC (Aspergillus niger [3]): 275 µg/mL (≈ 673 µM); MIC (Aspergillus niger [3]): 45 µg/mL (≈ 110 µM); MFC (Aspergillus flavus [4]): 270 µg/mL (≈ 661 µM); MIC (Aspergillus flavus [4]): 50 µg/mL (≈ 122 µM); zone of inhibition at 100 µg/mL (Fusarium verticillioides [9]): 6 mm; zone of inhibition at 50 µg/mL (Fusarium verticillioides [10]): 3 mm; zone of inhibition at 100 µg/mL (Fusarium oxysporum [11]): 6 mm; zone of inhibition at 50 µg/mL (Fusarium oxysporum [12]): 4 mm; zone of inhibition at 100 µg/mL (Aspergillus niger [13]): 6 mm; zone of inhibition at 50 µg/mL (Aspergillus niger [14]): 2 mm; zone of inhibition at 100 µg/mL (Aspergillus flavus [15]): 8 mm; zone of inhibition at 50 µg/mL (Aspergillus flavus [16]): 2 mm
Cc1c(-c2nnc(-c3ccc(Cl)cc3)o2)c(-c2ccccc2)nn1-c1ccccc1	300 (≈ 727 µM)	55 (≈ 133 µM)	275 (≈ 666 µM)	40 (≈ 96.9 µM)	220 (≈ 533 µM)	30 (≈ 72.7 µM)	235 (≈ 569 µM)	35 (≈ 84.8 µM)	250 (≈ 606 µM)	45 (≈ 109 µM)	240 (≈ 581 µM)	40 (≈ 96.9 µM)	12	12	6	10	10	5	8	4	MFC (Aspergillus niger [3]): 215 µg/mL (≈ 521 µM); MIC (Aspergillus niger [3]): 25 µg/mL (≈ 60.6 µM); MFC (Aspergillus flavus [4]): 230 µg/mL (≈ 557 µM); MIC (Aspergillus flavus [4]): 30 µg/mL (≈ 72.7 µM); zone of inhibition at 100 µg/mL (Fusarium verticillioides [9]): 8 mm; zone of inhibition at 50 µg/mL (Fusarium verticillioides [10]): 6 mm; zone of inhibition at 100 µg/mL (Fusarium oxysporum [11]): 8 mm; zone of inhibition at 50 µg/mL (Fusarium oxysporum [12]): 4 mm; zone of inhibition at 100 µg/mL (Aspergillus niger [13]): 24 mm; zone of inhibition at 50 µg/mL (Aspergillus niger [14]): 9 mm; zone of inhibition at 100 µg/mL (Aspergillus flavus [15]): 16 mm; zone of inhibition at 50 µg/mL (Aspergillus flavus [16]): 14 mm
CN(C)[C@@H]1C(O)=C(C(N)=O)C(=O)[C@@]2(O)C(O)=C3C(=O)c4c(O)cccc4[C@@](C)(O)[C@H]3C[C@@H]12 [TETRACYCLINE]	–	–	–	–	120 (≈ 270 µM)	8 (≈ 18 µM)	120 (≈ 270 µM)	12 (≈ 27 µM)	120 (≈ 270 µM)	10 (≈ 22.5 µM)	120 (≈ 270 µM)	4 (≈ 9 µM)	20	30	12	18	20	9	21	10	–
